Screening data (PubChem BioAssay)
This is a sample that favours compounds with a hit; in the whole collection about 2.6% have one here.
5HT1E ag – 5-HT1E receptor agonists, primary screen, cell-based, HTS | 5-hydroxytryptamine receptor 1E (Homo sapiens), P28566 | CHO 5-HT1E Ga15 NFAT-bla reporter, FRET; 0% DMSO wells, 100% control agonist wells | activation, % at 6 µM | 65,000 compounds, 0.69% hits;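 active = activation above a set limit, the screen-wide mean activation plus 3 SD, cut at about 8.5% in these data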
5HT1a ag – human 5-HT1a receptor agonists, primary screen, cell-based, CHO, Ga15 NFAT-bla reporter | 65,000 compounds, 0.56% hits | 5-hydroxytryptamine receptor 1A (Homo sapiens), P08908 | activation, % at 10 µM | AID 567, 2006 | CHO 5-HT1a Ga15 NFAT-bla reporter, FRET ratio; 0% basal, 100% maximal reference agonist;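 active = activation above the screen-wide mean activation plus 3 SD, cut at about 19% in these data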
Target sequence (P08908 whole entry, looked up): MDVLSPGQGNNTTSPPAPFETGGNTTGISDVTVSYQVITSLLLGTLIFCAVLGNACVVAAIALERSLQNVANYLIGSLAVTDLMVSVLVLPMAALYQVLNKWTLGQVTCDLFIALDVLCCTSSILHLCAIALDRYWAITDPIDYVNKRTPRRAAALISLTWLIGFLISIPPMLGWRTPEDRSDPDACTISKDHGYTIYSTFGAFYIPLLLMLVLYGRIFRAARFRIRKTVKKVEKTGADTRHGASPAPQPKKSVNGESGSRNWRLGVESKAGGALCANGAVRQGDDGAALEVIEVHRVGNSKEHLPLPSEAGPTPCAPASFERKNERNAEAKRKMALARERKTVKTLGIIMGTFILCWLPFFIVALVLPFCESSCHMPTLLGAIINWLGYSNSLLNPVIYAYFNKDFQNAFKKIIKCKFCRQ
5HT1a antag – human 5-HT1a receptor antagonists, primary screen, cell-based, CHO, Ga15 NFAT-bla reporter | inhibition, % at 10 µM | 5-hydroxytryptamine receptor 1A (Homo sapiens), P08908 | CHO 5-HT1a Ga15 NFAT-bla reporter, antagonist mode | AID 612, 2007 | 62,000 compounds, 0.68% hits;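 active = inhibition above the mean of all tested compounds plus 3 SD, cut at about 43% in these data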;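 also: receptor stimulated by 5-CT agonist at 100 nM near EC80; beta-lactamase reporter measured by ratiometric fluorescence of a cleavable substrate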
S1P3 ag – human S1P3 receptor agonists, primary screen, cell-based, primary and confirmation, NFAT-BLA reporter; S1P3 NFAT-BLA reporter cells, agonism, FRET ratio; relative to 1 µM S1P, basal subtracted; AID 373, 2006; activation, % at 4.5 µM; 60,000 compounds, 0.1% hits; Sphingosine 1-phosphate receptor 3 (Homo sapiens), Q99500;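 active = activation above the screen-wide mean plus 3 SD, cut at about 4.5% in these data, passing the limit was not always enough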
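Assay system: CHO cells stably expressing human S1P3, Gα16 and NFAT-β-lactamase reporter. Timing: overnight plating, 4 h compound 37 °C, 2 h substrate RT. Signal: β-lactamase FRET emission ratio 460/535 nm. Measure: percent activation versus median 1 µM S1P response, basal-subtracted, per plate. Repeats: primary screen single test, confirmation screen in triplicate.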
5HT1E antag – 5-HT1E receptor antagonists, primary screen, cell-based, HTS | 5-hydroxytryptamine receptor 1E (Homo sapiens), P28566 | CHO 5-HT1E Ga15 NFAT-bla reporter, FRET, antagonist | inhibition, % at 6 µM | 65,000 compounds, 0.99% hits | AID 571, 2007;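 active = inhibition above a set limit, the mean inhibition across every tested compound plus 3 SD, cut at about 29% in these data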;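 also: signal is the 460 over 535 nm emission ratio of beta-lactamase substrate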
Of the large screens only hits and unclear results are named; the others gave an inactive call.

CCOC(=O)c1[nH]c2ccc(OC)cc2c1NC(=O)CN1CCN(c2ccccn2)CC1	5HT1a ag 29 (no result: 5HT1a antag)
CSc1nc2ccc(NC(=O)C3CCCO3)cc2s1 (stereo not given)	5HT1E ag 52.3
CC1CCN(C(=O)CN2C(=O)c3ccccc3S2(=O)=O)CC1	5HT1a ag 38
O=C(c1ccco1)N1c2ccccc2Sc2ccccc21	none
O=C(NC(=O)N1CCN(c2cccc(Cl)c2)CC1)c1ccccc1	5HT1E ag 14
Cc1cnc(C(=O)Nc2cccc3cccnc23)cn1	none
CCOC(=O)c1c(NC(=O)CSc2nnc(-c3cccnc3)o2)sc(C(C)=O)c1C	5HT1E antag 30
COc1ccc(CCn2c(N)c(C(=O)NCc3ccco3)c3nc4ccccc4nc32)cc1OC	S1P3 ag 7.3
COc1cccc(-n2c(SC3CCOC3=O)nc3ccccc3c2=O)c1 (stereo not given)	5HT1E antag 37
CCOc1ccc(-c2nc(-c3ccccc3)no2)cc1OCC	S1P3 ag 14.2
Cc1cc(Cn2ccnc2)c(C)cc1Cn1ccnc1	none (no result: 5HT1a antag)
COc1ccc(-c2noc(-c3ccccc3C(=O)Nc3cccc(OC)c3)n2)cc1	none
CCn1c2ccccc2c2cc(Nc3cc(C)nc4ncnn34)ccc21	5HT1a antag 71.7, 5HT1E antag 69.6
CCC(=O)Nc1ccc(NC(=O)c2cc3ccccc3o2)cc1	none
COc1cc(COCC(O)CN2CCOCC2)cc(OC)c1OC (stereo not given)	none
COc1cc(CC(=O)NCc2ccc3c(c2)OCO3)cc(OC)c1OC	none
Cc1cccc(-n2c(SCC(=O)Nc3nonc3C)nnc2-c2ccoc2C)c1	5HT1a ag 34
CC(C)CCOc1ccc(Cl)cc1CN1CCOCC1	none (no result: 5HT1a antag)
S=C(c1ccc(-c2ccccc2Cl)o1)N1CCOCC1	none
O=C(Nc1cccc2cccnc12)c1cccnc1	5HT1a ag 39.2
COC(=O)c1[nH]c2cc(C)ccc2c1NC(=O)CN1CCCc2ccccc21	5HT1a ag 264.9
Cc1ccccc1Cn1ccc(NC(=O)c2cc3nc(-c4ccco4)cc(C(F)(F)F)n3n2)n1	5HT1a ag 74
COc1ccc2nc(SCc3nc(N)nc(Nc4ccccc4)n3)[nH]c2c1	5HT1E antag 39.7
NS(=O)(=O)c1ccc(NC(=O)c2ccccc2C(=O)N2CCCCC2)cc1	none
COc1ccccc1OC(=O)c1ccc(SC)cc1OC	none
COc1ccc(NC(C)=O)c2nc(C)c(C)nc12	5HT1E antag 30
CCOC(=O)CSc1nc2c(sc(=S)n2Cc2ccco2)c(=O)n1-c1ccc(F)cc1	5HT1a antag 50.2 (no result: S1P3 ag)
COCCNC(=O)c1c(N)n(CCC2=CCCCC2)c2nc3ccccc3nc12	5HT1a ag 29 (no result: 5HT1a antag)
CCCOC(=O)c1ccc(Oc2cn[nH]c2-c2ccc(OC)cc2O)cc1	5HT1a antag 46
COCCn1c(N)c(C(=O)OCc2ccccc2)c2nc3ccccc3nc21	none
CC1(C)CC(NC(=O)C23CCC(C)(C(=O)C2)C3(C)C)CC(C)(C)N1 (stereo not given)	none
Cc1onc(-c2c(F)cccc2Cl)c1C(=O)N1CCc2ccccc2C1	none
COC(=O)C1=C(Cn2cnc3ccccc32)NC(=O)NC1c1cc(C)ccc1C (stereo not given)	5HT1a ag 22
O=C(NCCC1=CCCCC1)C1COc2ccccc2O1 (stereo not given)	none
O=C(c1ccco1)N1CCN(C(=O)N2c3ccccc3Sc3ccccc32)CC1	5HT1a antag 58.5, 5HT1E antag 74.5
CC(=O)Nc1ccc(S(=O)(=O)/N=C2\SCCN2S(=O)(=O)c2ccc(NC(C)=O)cc2)cc1	5HT1a ag 73.0
CCOC(=O)c1c(NC(=O)CSc2nc3cccnc3n2C)sc(C(C)=O)c1C	5HT1E antag 43
O=C(NC1=NCCS1)c1cccc(S(=O)(=O)N2CCCCC2)c1	none (no result: S1P3 ag)
O=C(CCN1CCOCC1)Nc1c(-c2ccccc2)c2cc(Br)ccc2[nH]c1=O	none
CCOc1cc(-c2nc(-c3ccc(OC)cc3)no2)cc(OCC)c1OCC	none
